Screens: PubChem, several laboratories
HSF1 inh = HSF1 inhibition. 300,000 compounds, 0.77% hits. activity change, negative = inhibition, % at 7.5 µM (by protocol). NIH3T3-HGL HSE-luciferase, MG132-induced, luminescence 8 h; active compounds read low;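 active = more than half of replicate wells show activity change below -50%, luminescence cut by over half; inconclusive = some wells, but at most half, below -50%; inactive = no replicate well below -50%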;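 also: luciferase reports HSF-1 transcriptional activity via heat shock element; 0% = median of DMSO wells and -100% = zero luminescence signal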
HSP90 inh = HSP90 refolding inhibition in rabbit reticulocyte lysate. 290,000 compounds, 0.91% hits. luciferase refolding luminescence, 3 h. AID 1789. inhibition, % at 5.6 µM;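 active = inhibition above the screen-wide mean plus 3 SD, computed separately per campaign, cut at about 16% in these data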;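 also: 0% = DMSO wells and 100% = 60 µM geldanamycin wells; inhibitors lower the luminescence because luciferase stays unfolded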
Hsp70 activator = transcriptional activators of Hsp70; 200,000 compounds, 0.04% hits; AID 1203; activation, % at 10 µM; HeLa Hsp70 promoter luciferase reporter, luminescence; scaled: vehicle 0, proteasome-inhibitor control 100%;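 active = activation above the mean across all tested compounds plus 3 SD, cutoff set per campaign, cut at about 5.5% in these data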;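 also: 100% = MG132 at 30 µM as the positive control and 0% = DMSO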
HSF1 activator = increases HSF-1 driven luciferase reporter signal. NIH3T3-HGL HSF-1 luciferase reporter, MG132, 8 h; 100% = twice DMSO control signal. activation, % at 9 µM. 300,000 compounds, 1.7% hits. AID 504408;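 active = mean replicate activation of at least 50% with a set share of replicates each reaching 50%; inconclusive = only one of those two conditions met; inactive = mean below 50% and too few replicates reaching it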;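 also: 0% = median of the neutral control wells and 100% = twice that signal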
HKDC1 inhibitor = blocks human hexokinase HKDC1 activity | Q2TB90 | 340,000 compounds, 0.16% hits | recombinant HKDC1, G6PDH/diaphorase resazurin coupled fluorescence | inhibition, % at 20 µM;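 active = inhibition above about 35% when tested at 20 µM, limit read from the data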;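 also: plate controls were DMSO wells with enzyme for no effect and DMSO wells lacking enzyme for full effect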
Target sequence (Q2TB90 whole entry, looked up): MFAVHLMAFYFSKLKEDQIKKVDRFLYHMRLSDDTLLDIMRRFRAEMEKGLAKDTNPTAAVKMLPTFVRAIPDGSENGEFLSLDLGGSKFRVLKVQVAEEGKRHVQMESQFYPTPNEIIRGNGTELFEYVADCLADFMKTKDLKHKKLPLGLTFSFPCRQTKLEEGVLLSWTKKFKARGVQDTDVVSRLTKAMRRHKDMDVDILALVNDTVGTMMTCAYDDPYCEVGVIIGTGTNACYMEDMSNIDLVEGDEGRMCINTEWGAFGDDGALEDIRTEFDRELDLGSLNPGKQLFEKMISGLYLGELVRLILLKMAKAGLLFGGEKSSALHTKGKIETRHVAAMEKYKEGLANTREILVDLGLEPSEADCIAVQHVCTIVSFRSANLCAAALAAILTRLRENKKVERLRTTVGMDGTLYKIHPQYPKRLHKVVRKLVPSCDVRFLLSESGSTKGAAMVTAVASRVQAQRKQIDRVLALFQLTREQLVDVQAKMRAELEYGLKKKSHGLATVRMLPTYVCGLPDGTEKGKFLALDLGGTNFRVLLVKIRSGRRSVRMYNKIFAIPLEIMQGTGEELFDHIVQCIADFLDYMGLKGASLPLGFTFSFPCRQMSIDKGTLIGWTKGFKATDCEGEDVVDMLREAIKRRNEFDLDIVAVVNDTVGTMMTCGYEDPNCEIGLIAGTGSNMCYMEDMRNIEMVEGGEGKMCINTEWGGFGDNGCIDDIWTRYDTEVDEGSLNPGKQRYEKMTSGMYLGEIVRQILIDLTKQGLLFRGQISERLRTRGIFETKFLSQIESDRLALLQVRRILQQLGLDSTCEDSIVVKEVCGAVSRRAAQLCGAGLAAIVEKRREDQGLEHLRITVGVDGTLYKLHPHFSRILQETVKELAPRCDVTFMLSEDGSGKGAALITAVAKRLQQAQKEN
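Assay system: recombinant HKDC1 hexokinase; detection: coupled resazurin fluorescence, excitation 525 nm, emission 613 nm; benchmarks: DMSO-plus-enzyme-mix negative control, buffer-substituted positive control; compound dosing: single 20 µM dose; schedule: 90 min at room temperature in dark; also added: glucose plus 1 mM ATP as hexokinase substrates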
Tb hexokinase = T. brucei hexokinase 1 inhibition. recombinant TbHK1, G6PDH-coupled NADH A340. inhibition, % at 10 µM. 220,000 compounds, 0.11% hits;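 active = inhibition of 50% or more in the single-dose primary screen; inactive = inhibition below 50%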
The depositor's hits bear a star; ? = inconclusive; . = not tested or not shown. In the library only some 3.1% were active in any assay of this set; here they are far more common.

SMILES	HSF1 inh	HSP90 inh	Hsp70 activator	HSF1 activator	HKDC1 inhibitor	Tb hexokinase
Cc1ccc(C(=O)c2oc3ccccc3c2NC(=O)c2cc(-c3ccccc3O)n[nH]2)cc1	22	-1	0	49	-15	1
Cc1nc(S(=O)(=O)c2ccc(Cl)cc2)c(N(C)C)o1	-1	3	.	2	-5	.
COCCn1c(SCC(=O)NC2CCCCC2)nc2c(c1=O)SCC2	23	4	.	58*	1	.
Oc1cccc(-c2nnc(-c3cccc(O)c3)nn2)c1	.	.	.	.	4	.
O=C(c1cccc(C(F)(F)F)c1)N1CCC2(CC1)NCCc1[nH]cnc12	-1	-7	.	-3	-5	.
Cc1ccc(C(=O)N/N=C/c2ccc3c(c2)OCO3)o1	3	-3	0	12	-8	-37
c1ccn(-c2ccc(N3CCOCC3)cc2)c1	-62*	-6	0	-68	2	-1
CSC1=NSC2=NC(=O)/C(=C\c3coc4ccccc4c3=O)C(=N)N12	.	-5	0	.	5	-6
Cc1ccc(-n2c(C)cc(C(=O)COc3c(CO)cc(F)cc3CO)c2C)cc1C	11	6	0	56*	0	7
CNc1nc(SC(C)C(=O)Nc2ccc(Cl)c(Cl)c2)nc(N2CCOCC2)n1 (centres undefined)	12	-1	0	68*	-7	-3
O=C(CC1C=CCC1)Nc1ccccc1 (centres undefined)	.	.	.	.	-5	.
O=C(N=Nc1c(O)n(Cc2ccccc2)c2ccccc12)c1cc2ccccc2cc1O	15	-7	0	42	-6	-9
Cc1nc(Nc2ccccc2)sc1C	-52*	-4	0	-59	15	-6
CC(C)CCN=CC1=C(O)CC(c2ccccc2)CC1=O (centres undefined)	28	-3	0	67*	-9	-5
O=C(CNC(=O)c1ccc(N2CCCC2=O)cc1)Nc1ccc(F)c(F)c1F	.	.	.	.	-2	.
COc1cc(NC(=O)c2cc(C)nc3ccccc23)cc(OC)c1	-60*	-1	0	-70	-3	-1
CC(=O)Oc1ccc(-c2csc(Nc3cccc(C)n3)n2)cc1	45	2	.	65*	2	.
Cc1cccc(NC(=S)NC(=O)/C=C/c2ccco2)c1	1	2	0	-1	-5	-2
CCn1c(C(C#N)/C(=N\S(=O)(=O)c2cccs2)c2ccccc2)nc2ccccc21 (centres undefined)	-66*	-3	0	-72	-3	-15
O=C(/C=C/c1ccco1)Nc1nc(-c2ccccc2)cs1	37	5	0	58*	-3	16
Cc1nnc(NC(=O)c2ccc(S(=O)(=O)N3CC(C)CC(C)C3)cc2)o1 (centres undefined)	-6	2	.	-5	-7	.
Cc1ccccc1CN1CCN(C(=O)CC(C)C)CC1	-86*	1	.	-88	1	.
NC(=O)CC(NC(=O)c1ccc(Br)cc1)c1ccc(N2CCCCCC2)c([N+](=O)[O-])c1 (centres undefined)	46	1	.	74*	-2	.
COc1cc2c(cc1NC(=O)C(C)OC(=O)C1CC(=O)N(Cc3ccco3)C1)oc1ccccc12 (centres undefined)	35	-3	0	74*	10	-19
Cc1csc(NC(=O)/C=C/c2ccco2)n1	24	1	0	57*	-5	-70
SMILES	HSF1 inh	HSP90 inh	Hsp70 activator	HSF1 activator	HKDC1 inhibitor	Tb hexokinase
Cc1csc(NC(=O)/C=C/c2ccc(C)o2)n1	19	5	0	30	-20	-33
O=c1c2ccccc2cnn1-c1ccc2ccccc2c1	29	4	0	62*	2	-7
COc1c(Br)cc(Br)cc1C(=O)O	87	1	0	112*	-6	-3
CC(=O)Nc1ccc(C(=O)OCC(=O)Nc2c(C)n(C)n(-c3ccccc3)c2=O)cc1	.	.	.	.	-4	.
CCCS/C(N)=N/N=C/c1cc(C)ccc1O	32	0	0	60*	-4	-35
COC(=O)C1=C(C)Nc2c(c(=O)n(C)c(=O)n2C)C1c1cccnc1 (centres undefined)	-4	-2	0	1	-7	-18
COc1ccc(-n2ncc3c(N(C)C4CCCCC4)ncnc32)cc1	-85*	79*	.	-87	9	.
Cc1ccc2oc(-c3cccc(NC(=O)Cn4cnc5c(=O)n(C)c(=O)n(C)c54)c3)nc2c1	7	4	0	33	.	-21
Cn1c(N)c(C(=O)COC(=O)COc2ccccc2Cl)c(=O)n(C)c1=O	.	.	.	.	-4	.
O=C(O)/C=C\C(=O)Nc1ccccc1C#Cc1ccccc1	12	-2	0	20	-5	1
COc1cc2c(c(OC)c1OC)-c1ccc(SC)c(=O)cc1C(NC=O)CC2 (centres undefined)	.	.	.	.	-5	.
C=CCOc1ccccc1CN(C(=O)CCl)c1ccc2c(c1)OCO2	-93*	8	.	-93	21	.
COC(=O)C1C2CC(=O)C(C2)C1C(=O)OC (centres undefined)	.	.	.	.	0	.
Cc1ccc(N2CC(C(=O)Nc3nnc(SCCN4CCOCC4)s3)CC2=O)cc1 (centres undefined)	-55*	1	.	-65	4	.
Cc1oc2c(c(=O)c1C)C(=O)CC(c1ccccc1)C2 (centres undefined)	-3	0	0	-6	-4	-2
O=[N+]([O-])c1ccccc1OCCCOc1cccc2cccnc12	28	-2	.	55*	6	.
CCC(C(=O)O)n1c2ccccc2c2cn[nH]c(=O)c21 (centres undefined)	3	-1	.	-11	-7	.
Cn1cc([N+](=O)[O-])c(C(=O)Nc2cc(Oc3cccnc3)cc([N+](=O)[O-])c2)n1	114	1	0	142*	1	-7
Cc1nc(N)sc1-c1csc(Nc2cccc(C(=O)O)c2)n1	-6	15	.	2	-5	.
Cc1ccccc1N(CC(=O)NCc1ccccc1)C(=O)CCC(=O)Nc1nccs1	7	-1	.	5	-6	.
O=C(/C=C/c1ccccc1[N+](=O)[O-])c1ccccc1Br	43	6	0	65*	18	-2
CC(C)(C)NC(=O)c1ccc2c3c(cccc13)CC2	48	-2	0	101*	-11	0
COc1ccc2c(c1)/C(=N/N1C(=O)c3ccccc3C1=O)C(=O)N2	-6	0	0	1	.	-5
Cc1noc(C)c1C(=O)OCC(=O)/C=C1/N(C)c2ccccc2C1(C)C	.	.	.	.	-4	.
[2H]C([2H])(CCOS(N)(=O)=O)c1ccccc1	4	-2	.	6	-4	.
SMILES	HSF1 inh	HSP90 inh	Hsp70 activator	HSF1 activator	HKDC1 inhibitor	Tb hexokinase
Nc1ccc2c(c1)OC1(CCCC1)O2	-89*	5	0	-91	15	6
O=C(NCCc1ccc(Cl)cc1)c1ccc(Br)s1	53	-2	.	67*	-7	.
COc1ccc(CNC(=O)COc2ccc(S(=O)(=O)N3CCOCC3)cc2C)cc1	-2	2	.	5	-7	.
O=C(c1nnsc1S(=O)(=O)c1ccc(Cl)cc1)N1CCOCC1	-80*	2	0	-81	3	-5
Cc1cc(/C=C(/C#N)c2cccc(F)c2)c(C)n1-c1cccnc1	.	2	0	.	1	-19
COc1ccc(C[C@H]2CN3C(=NC[C@H]3Cc3ccccc3)N2CCNC(=O)c2ccc(C)c(Br)c2)cc1	10	.	.	-2	-2	30
